Experimental data from different studies.
PKN1: Serine/threonine-protein kinase N1 (PKN1, Homo sapiens, UniProt Q16512)
CTSV: Cathepsin L2 (CTSV, Homo sapiens, UniProt O60911)
NUAK2: NUAK family SNF1-like kinase 2 (NUAK2, Homo sapiens, UniProt Q9H093)

COC[C@H]1OC(=O)c2coc3c2[C@@]1(C)C1=C(C3=O)[C@@H]2CCC(=O)[C@@]2(C)C[C@H]1OC(C)=O  activity vs control (PKN1; enzyme activity; inhibitor; 1 µM): 111%
CC(C)C[C@H](NC(=O)[C@H]1O[C@@H]1C(=O)O)C(=O)NCCCCN=C(N)N  inhibition (CTSV; enzyme activity; inhibitor; 50 nM): 57%
Nc1ncc(-c2nc(N3CCOCC3)nc(N3CCOCC3)n2)c(C(F)F)n1  remaining binding (Ribosomal protein S6 kinase alpha-6, N-terminal kinase domain (RPS6KA6, Homo sapiens, UniProt Q9UK32); binding; competition with immobilised ligand; 10 µM): 48%
COc1ncccc1-c1cnn2ccc(N3CCN(C(=O)OC(C)C)CC3)nc12  remaining binding (NUAK2; binding; competition with immobilised ligand; 1 µM): 100%
O=c1[nH]c2ccccc2n1C1CCN(Cc2ccc(-c3nc4cc5nc[nH]c5cc4nc3-c3ccccc3)cc2)CC1  activity vs control (PKN1; enzyme activity; inhibitor; 1 µM): 77%
N=C(N)c1ccc2cc(OC(=O)c3ccc(N=C(N)N)cc3)ccc2c1  inhibition (CTSV; enzyme activity; inhibitor; 10 µM): 27%
Cc1nn(C)cc1-c1nc2c(N3CCN(Cc4ccc(Cl)cc4)CC3)c(Cl)cnc2[nH]1  remaining binding (NUAK2; binding; competition with immobilised ligand; 1 µM): 32%
CC(=O)c1c(O)c(C)c(O)c(Cc2c(O)c3c(c(C(=O)/C=C/c4ccccc4)c2O)OC(C)(C)C=C3)c1O  activity vs control (PKN1; enzyme activity; inhibitor; 1 µM): 84%
CN(C)C(=O)COC(=O)Cc1ccc(OC(=O)c2ccc(NC(=N)N)cc2)cc1  inhibition (Matrix metalloproteinase-9 (MMP9, Homo sapiens, UniProt P14780, Q279R); enzyme activity; inhibitor; 10 µM): 8%
